# Screens from PubChem.
# In the library only some 2.3% were active in any assay of this set; here they are far more common.
# PfHsp90 yeast 2 – inhibits growth of yeast expressing Plasmodium falciparum Hsp90 | S. cerevisiae expressing PfHsp90, BacTiter-Glo ATP, 48 h; yeast lacking PDR1 and PDR3 efflux regulators | inhibition, % at 9.4 µM | AID 504621 | 0.32% of 310,000 active;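 active = every replicate shows inhibition above about 80%, whatever the replicate mean, limit read from the data; inconclusive = mean inhibition reaches the set limit but some replicate falls short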;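 note: 0% = DMSO neutral controls and 100% = 20 µM radicicol positive controls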
# Glyco luc inh – N-linked glycosylation inhibition; D54 ERlucT glycosylation luciferase reporter, 24 h; percent of 100 nM tunicamycin response; reporter increase, % at 12.5 µM; 0.23% of 360,000 active;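 active = mean luciferase reporter signal, scaled so untreated is 0 and the glycosylation-blocking control 100, at or above a set limit in every replicate; inconclusive = mean reaches the limit but not every replicate does; inactive = mean below the limit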;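 note: luciferase carries N-glycosylation sites so blocking glycosylation raises the light; 0% = median of neutral control wells and 100% = median of 100 nM tunicamycin wells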
# Rtt109 Vps75 – blocks Candida albicans Rtt109/Vps75 acetyltransferase activity; Q5AAJ8; purified Rtt109/Vps75, ThioGlo CoA-SH fluorescence, 4 h; inhibition, % at 34.9 µM; 0.16% of 330,000 active; AID 540336;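 active = inhibition of at least 50% in every replicate; inconclusive = best replicate reaches 50% inhibition but some replicates fall short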
# Target sequence (Q5AAJ8 whole entry, looked up): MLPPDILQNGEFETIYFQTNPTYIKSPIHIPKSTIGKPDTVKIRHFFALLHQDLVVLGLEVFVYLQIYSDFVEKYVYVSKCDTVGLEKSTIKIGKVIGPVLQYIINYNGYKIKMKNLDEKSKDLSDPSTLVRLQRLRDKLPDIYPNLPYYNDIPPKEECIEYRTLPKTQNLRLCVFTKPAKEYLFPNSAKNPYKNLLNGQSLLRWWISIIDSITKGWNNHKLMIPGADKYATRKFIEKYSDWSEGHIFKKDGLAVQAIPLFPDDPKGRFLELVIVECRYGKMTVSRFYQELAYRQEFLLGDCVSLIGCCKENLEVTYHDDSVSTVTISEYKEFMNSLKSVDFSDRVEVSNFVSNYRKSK
# PAX8 reporter – lowers PAX8-driven luciferase in RMG-I cells; inhibition, % at 12.6 µM; AID 652154; RMG-I TPO-luciferase reporter, SteadyGlo, 24 h; 1.2% of 360,000 active;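 active = mean replicate inhibition at least 60% with every replicate also reaching 60%; inconclusive = only one of the two criteria is met; inactive = mean below 60% and not all replicates reaching 60%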;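 note: luciferase light reporting Pax8 driven TPO promoter activity; plate controls were median of neutral control wells for no effect and mitoxantrone controls for full effect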
# Arr AP2 block – human beta-arrestin and AP2 interaction inhibition. FITC-arrestin peptide / GST-AP2 beads, flow cytometry; AP2 beta2 appendage carries R879A mutation. 0.31% of 340,000 active. inhibition, % at 10 µM;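 active = inhibition above a set limit, near 3 SD of compounds lacking own fluorescence, cut at about 54% in these data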;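 note: plate controls were DMSO wells for no effect and 5 µM unlabelled arrestin peptide for full effect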
#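 System: GST-AP2 R879A glutathione beads | Also added: FITC-arrestin peptide, 50 nM | Times: 12 min plus 1 h, RT | Signal: Bead flow cytometry, FITC channel | Buffer or medium: PBS with 0.05% Tween 20 and 0.1% BSA | Read-out basis: Percent drop in bead-associated FITC signal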
# HIV Env fusion – blocks HIV Env-driven cell-cell fusion | HeLa-JRFL Env/CEM21 cell fusion, luciferase | inhibition, % at 12.3 µM | 1.1% of 360,000 active | AID 651610;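 active = mean replicate inhibition score of at least 50 and every replicate individually at or above 50; inconclusive = only one of the two criteria met; inactive = mean below 50 and not all replicates reaching 50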;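 note: 0% = plate neutral controls and 100% = maraviroc near 300 nM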
# * hit, by the source's call; i = inactive; ? = inconclusive; · = no result shown; [ ] = another dose, or the depositor's remark.
SMILES,PfHsp90 yeast 2,Glyco luc inh,Rtt109 Vps75,PAX8 reporter,Arr AP2 block,HIV Env fusion
CC=Cc1ccc2n(c1=O)C[C@@H]1[C@@H](CO)[C@H](C(=O)OC)[C@H]2N1S(=O)(=O)c1cccc(C)c1 (mixture of isomers),·,·,·,·,·,61*[16.7 µM]
O=C(O)CCC(=O)NCCC1=c2ccccc2=N/C1=C\c1c(O)n(Cc2ccc(F)cc2)c(=S)[nH]c1=O,0,2,9,62*,20,6
CCCC1COC(Cn2cncn2)(c2ccc(Cl)cc2Cl)O1 (stereo not given),107*,1,4,-10,-6,-28
C/C=C/c1ccc([C@@H]2[C@H](CO)N3CCCCN(C(=O)Cc4cccnc4)C[C@@H]23)cc1,·,·,·,5,·,·
CC=Cc1ccc2n(c1=O)C[C@H]1[C@H](CO)[C@@H](C(=O)N(C)C)N[C@@H]21 (mixture of isomers),·,·,·,-2,·,·
CN1C(=O)C(=Cc2sc(=O)n(-c3ccccc3)c2N(C)C)C(=O)N(C)C1=O,-12,29*,12,-23,5,-15
O=c1[nH]c2ccccc2n1C1CCN(C(CCc2ccccc2)c2nnnn2Cc2ccccc2)CC1 (stereo not given),·,-21,·,108*,·,66*
O=C(O)c1ccc(-[n+]2c(-c3ccccc3)cc(-c3ccccc3)cc2-c2ccccc2)cc1,-31,2,-6,16,-10,-11
N#Cc1cccc(-c2ccc([C@@H]3[C@@H](CO)N4CCCCN(C(=O)Cc5ccccc5)C[C@@H]34)cc2)c1,·,·,·,-2,·,·
COc1cc2cc(C(=O)N3CC(COS(C)(=O)=O)c4ccc(O)cc43)[nH]c2c(OC)c1OC (stereo not given),104*,-20,-2,·,7,·
O=C(Cc1cccnc1)N1CCCCN2[C@H](CO)[C@@H](c3ccc(C#CC4CCCC4)cc3)[C@@H]2C1,·,·,·,-4,·,·
CSCCC(c1nnnn1Cc1ccccc1)N1CCC(n2c(=O)[nH]c3ccccc32)CC1 (stereo not given),·,0,·,97*,·,46
CC(C)NS(=O)(=O)c1ccc(OCC(=O)N2CCN(Cc3ccc4c(c3)OCO4)CC2)c(Cl)c1,·,-1,9,·,6,74*
C/C=C/c1ccc(C2[C@@H]3CN(C(=O)CN(C)C)C[C@H]2N3)cc1 (stereo not given in full),·,·,·,-18,·,·
CC(=O)OC1CC(OC2C(O)CC(OC3C(O)CC(OC4CCC5(C)C(CCC6C5CC(O)C5(C)C(C7=CC(=O)OC7)CCC65O)C4)OC3C)OC2C)OC(C)C1OC1OC(CO)C(O)C(O)C1O (stereo not given),6,-20,1,111*,-35,-18
O=C(O)[C@@H]1[C@@H](CO)[C@@H]2Cn3c(ccc(-c4cncnc4)c3=O)[C@H]1N2C(=O)NC1CCCC1,·,·,·,-10,·,·
COc1ccc(-[n+]2c(-c3ccccc3)cc(-c3ccc(C)cc3)cc2-c2ccccc2)cc1,9,?,1,106*,1,54
Cc1cccc(C)c1-n1nnnc1C(c1cccc2ccccc12)N1CCC(n2c(=O)[nH]c3ccccc32)CC1 (stereo not given),·,-13,·,-10,·,74*
C=Cc1cc(OC)c2c(c1)c(=O)oc1c2cc(OC)c2c(O)ccc(C3OC(C)C(O)C(C)(O)C3O)c21 (stereo not given),-71,-3,4,89*,10,47
CC12CCC(O)CC1CCC1C2CCC2(C)C(C3=CC(=O)OC3)C(O)CC12O (stereo not given),-13,-10,12,46,35,74*
CN(C)CC(C(=O)Cc1ccccc1)c1ccccc1 (stereo not given),·,-13,-2,104*,-9,-12
Clc1ccc(C(c2ccc(Cl)cc2)n2cc[n+](CC(OCc3ccc(Cl)cc3Cl)c3ccc(Cl)cc3Cl)c2)cc1 (stereo not given),107*,-23,1,97*,4,?
CC=Cc1ccc2n(c1=O)C[C@H]1[C@H](CO)[C@@H](C(=O)O)[C@@H]2N1S(=O)(=O)c1ccccc1F (mixture of isomers),·,·,·,2,·,8[16.7 µM]
CCC(C)/C=C(C)/C=C/C1=CC2=C(Cl)C(=O)C(C)(OC(C)=O)C(=O)C2=CO1 (stereo not given),11,5,-5,·,14,·
O=C(c1ccccc1)C(CN1CCCC1)c1ccccc1 (stereo not given),8,-16,-2,100*,·,-43
SMILES,PfHsp90 yeast 2,Glyco luc inh,Rtt109 Vps75,PAX8 reporter,Arr AP2 block,HIV Env fusion
COC(=O)[C@H]1[C@H](CO)[C@H]2Cn3c(ccc(-c4ccccc4)c3=O)[C@@H]1N2CC1CCCCC1,·,·,·,2,·,·
COC(=O)C1=C(C(=O)OC)SC2(S1)C(C(=O)OC)=C(C(=O)OC)Sc1c2ssc1=O,117*,22,-4,26,31,i
CC(C)(C)n1nnnc1C(CCc1ccccc1)N1CCC(n2c(=O)[nH]c3ccccc32)CC1 (stereo not given),·,-2,·,16,·,·
C[C@]12CC[C@H]3[C@@H](CCC4=CC(=O)CC[C@@H]43)[C@@H]1CC[C@@H]2O,·,-4,-13,·,4,·
O=C(Nc1ccccc1)c1cccn(Cc2ccccc2)c1=O,9,-3,3,-93,-11,16
COCC#Cc1ccc([C@@H]2[C@@H](CO)N3CCCCN(C(=O)Cc4ccccn4)C[C@@H]23)cc1,·,·,·,-4,·,·
Cc1cccc(NC(=O)CSc2nnc([C@@H](N)Cc3c[nH]c4ccccc34)o2)c1C,-19,0,12,·,3,55*
COC1C(O)C(C)OC(OC2CCC3(C)C(CCC4C3C(O)CC3(C)C(C5=CC(=O)OC5)CCC43O)C2)C1O (stereo not given),0,-16,10,108*,9,86*
CC1(c2ccc(Cl)cc2Cl)OCC(Cn2cncn2)O1 (stereo not given),-2,-2,-2,11,4,7
C[C@]12CC[C@H](O)C[C@H]1CC[C@@H]1[C@@H]2CC[C@]2(C)[C@@H](C3=CC(=O)OC3)CC[C@]12O,-9,-20,2,113*,0,?
CCOC(=O)[C@@H]1[C@@H]2NC(=O)N(C)[C@@]1(C)Oc1ccccc12,·,·,·,2,·,-2[16.7 µM]
COC(=O)[C@H]1[C@H](CO)[C@H]2Cn3c(ccc(-c4ccccc4F)c3=O)[C@@H]1N2,·,·,·,2,·,6[16.7 µM]
Cc1ccc(C(=O)N[C@@H](C)CN2C3=NC[C@@H](Cc4ccccc4)N3C[C@H]2Cc2ccc(O)cc2)cc1Br,·,·,·,111*,·,75*
CC=Cc1ccc2n(c1=O)C[C@@H]1[C@@H](CO)[C@H](C(=O)O)[C@H]2N1S(=O)(=O)c1ccccc1C (mixture of isomers),·,·,·,-6,·,·
COc1ccc(-c2ccc([C@H]3[C@H]4CN(C(=O)Cc5ccncc5)CCCCN4[C@H]3CO)cc2)cc1,·,·,·,60,·,·
